Source: PubChem (several laboratories)
The list is not random: actives were taken first. Their share in the collection is about 2%.
HNF4A DNA FP: change in binding of human HNF4 alpha to DNA; hit rate 0.3% among 360,000; HNF4a-FITC DNA binding, fluorescence polarization, 1 h; activity change, % at 10 µM; P41235; in the data active = activity change above about 30%, passing the limit was not always enough
SENP1 FRET inh: inhibitors of human SENP1 SUMO protease catalytic domain | AID 624204 | recombinant SENP1 catalytic domain, CyPet-SUMO1-YPet FRET cleavage | hit rate 0.21% among 360,000 | Q9P0U3 | inhibition, % at 10 µM;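 active = inhibition at least 30% at 10 µM, raw YFP signal under a set limit, fluorescence ratio 0.5 to 1.5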;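 also: 0% = enzyme with DMSO and 100% = no enzyme wells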
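Material: hSENP1 catalytic domain, recombinant; medium: Tris pH 8 with BME, BSA, NP40 and catalase; compound: single concentration of 10 µM compound, 0.5% DMSO final; technique: FRET read of cyan and yellow fluorescence; timing: 50 min enzyme reaction, room temperature, light-protected; reagent: SFCypet-SUMO1-SFYpet substrate at 25 nM; control set: no-enzyme low, enzyme-DMSO high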
CSN deneddyl inh: inhibitors of human CSN-mediated cullin deneddylation | Q92905 | Purified CSN, SCF-Nedd8-OG deneddylation, fluorescence polarization | inhibition, % at 12.5 µM | hit rate 0.38% among 360,000;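 active = pattern-corrected inhibition above about 35%, with an unprinted fluorescence ratio check between 0.5 and 1.5, limit read from the data, passing the limit was not always enough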;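 also: 0% = enzyme with substrate and 100% = substrate without enzyme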
Target sequence (Q92905 whole entry, looked up, one chain of several): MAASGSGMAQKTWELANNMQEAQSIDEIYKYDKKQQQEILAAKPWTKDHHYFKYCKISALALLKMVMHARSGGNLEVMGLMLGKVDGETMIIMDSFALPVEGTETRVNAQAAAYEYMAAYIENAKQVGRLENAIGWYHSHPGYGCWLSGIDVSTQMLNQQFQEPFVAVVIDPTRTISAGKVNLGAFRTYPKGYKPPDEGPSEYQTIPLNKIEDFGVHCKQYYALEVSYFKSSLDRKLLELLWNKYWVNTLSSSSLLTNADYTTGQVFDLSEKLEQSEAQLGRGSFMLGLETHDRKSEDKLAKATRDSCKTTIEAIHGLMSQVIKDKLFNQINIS
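Assay system: HEK293T-derived human Csn5 enzyme; quantity: 0.24 nM enzyme; medium: Tris/NaCl/DTT buffer, pH 7.5; also added: substrate SCFSkp2-Nedd8OG, 10 nM; doses: 12.5 µM compound; schedule: 90 min reaction at room temperature; signal: FP; read-out: % inhibition of substrate cleavage by Csn5; benchmarks: substrate-only high control, full reaction low control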
Rpn11 block: inhibitors of human proteasome Rpn11; hit rate 0.59% among 360,000; O00487; inhibition, % at 20 µM; human 26S proteasome, Ub4-pepOG fluorescence polarization; 20S core pre-blocked with epoxomicin;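 active = inhibition at 20 µM, scaled to each plate's controls, above about 33%, limit read from the data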
ATG4B inh: inhibitors of human ATG4B cysteine protease | Q9Y4P1 | ATG4B cleavage of LC3-PLA2, NBD-HPC fluorescence, 1 h | inhibition, % at 8.33 µM | hit rate 0.51% among 340,000 | AID 504462; in the data active = inhibition above about 40%
TPT1 inh: blocks Candida albicans tRNA 2'-phosphotransferase; recombinant caTPT1, FP RNA substrate dephosphorylation; inhibition, % at 5 µM; hit rate 0.81% among 300,000; AID 1962;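 active = inhibition above the mean of all tested compounds plus 3 SD, set per screening campaign, cut at about 24% in these data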;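 also: plate controls were DMSO alone for no effect and ferristatin control at 100 nM for full effect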
ATG4B confirm: ATG4B (human) inhibition, single-dose confirmed. shares compounds with ATG4B inh. ATG4B protease fluorescent substrate cleavage assay. inhibition, % at 8.33 µM. hit rate 92% among 320. AID 504757; in the data active = inhibition above about 39%
PLA2 counter: PLA2 (human) inhibition in ATG4B counter-screen. shares compounds with ATG4B inh. purified PLA2, NBD-C6-HPC fluorescence, 45 min. inhibition, % at 8.33 µM. hit rate 66% among 1,600. AID 588402; in the data active = inhibition above about 50%
Target sequence (P04054 whole entry, looked up): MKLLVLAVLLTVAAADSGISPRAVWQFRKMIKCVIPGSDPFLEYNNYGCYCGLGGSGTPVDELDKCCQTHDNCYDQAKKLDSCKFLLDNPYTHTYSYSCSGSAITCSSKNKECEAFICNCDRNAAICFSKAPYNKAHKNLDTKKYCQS
An asterisk follows results filed as active; / = no result shown.

SMILES	HNF4A DNA FP	SENP1 FRET inh	CSN deneddyl inh	Rpn11 block	ATG4B inh	TPT1 inh	PLA2 counter	others
Cc1[nH]c(=S)sc1Cc1ccc(F)cc1	-3.0	-0.4	-12.0	4.1	40.0*	0.2	-11.8
Nc1c(CNCc2nnn(Cc3ccccc3)c2N)nnn1Cc1ccccc1	-1.3	-3.9	1.3	-5.0	/	/	/
CC(C)(C)NC(=O)C1c2ccccc2OCC(=O)N1Cc1ccco1 (stereo not given)	-2.8	1.9	2.9	/	/	/	/
COc1cccc(NC(=O)CN(C)C(=O)C2CC(=O)N(CCc3ccc(OC)c(OC)c3)C2)c1 (stereo not given)	-7.5	-2.8	-2.6	-1.0	-11.6	/	/
CCCCCCCCCC(=O)OCC(O)CO (stereo not given)	0.6	1.1	0.9	-5.4	-2.9	-3.3	/
COc1cccc(C2=CC(c3ccccc3)n3ncnc3N2)c1 (stereo not given)	/	/	/	/	/	-13.7	/
O=C(NCc1cccc(Cl)c1)c1ccncc1	0.2	0.2	4.1	-20.0	4.1	-0.2	/
N#Cc1c(NC(=O)C2CC(c3ccccc3Cl)=NO2)sc2c1CCC2 (stereo not given)	-3.5	-2.2	0.7	0.1	50.6*	-0.1	35.2	ATG4B confirm=63.0*
Cc1ccccc1CN(C)CC(=O)Nc1ccccc1-c1ccccc1	-6.8	0.7	5.6	-4.7	51.5*	5.2	53.6*
COC(=O)N/N=C/c1cn(Cc2c(Cl)cccc2Cl)c2ccccc12	0.2	2.9	-4.8	-5.8	42.0*	-3.9	50.6*
CCOc1ncccc1C(=O)Nc1cc(S(=O)(=O)N(CC)CC)ccc1N1CCOCC1	-2.7	-2.3	-0.8	-3.3	2.4	/	/
N#Cc1c(NC(=O)C2CC(c3ccccc3O)=NO2)sc2c1CCC2 (stereo not given)	5.7	-1.7	-16.1	-2.4	3.0	0.0	/
O=C(NCCSCc1ccco1)Nc1cc(Cl)cc(Cl)c1	-6.5	0.0	-3.0	5.7	46.2*	-0.7	62.0*
CCOc1ccccc1OCC(=O)Nc1cc(S(=O)(=O)N2CCCCC2)ccc1N1CCN(CC)CC1	-0.1	-0.3	-0.7	-6.5	-4.9	-0.7	/
O=C(NCCN1CCOCC1)c1ccccc1OCc1ccccc1	-1.0	0.6	5.0	1.6	5.2	/	/
CCCCN1C(=O)/C(=C/C=C2\SCCN2C)SC1=S	203.1	21.5	71.4	/	72.5*	/	80.0*
Cc1ccccc1C(=O)NC(=S)Nc1ccc(S(=O)(=O)N(C)c2ccccc2)cc1	-2.7	0.0	-1.9	-3.4	47.7*	-6.1	57.0*
CCc1ccc(NC(=O)Cn2nnc(C(=O)NCc3ccco3)c2N)cc1	0.2	-0.9	1.6	0.4	-1.6	1.4	/
O=C(O)CN1C(=O)/C(=C\c2ccccc2OCc2ccc(Cl)cc2Cl)SC1=S	-4.9	1.4	14.6	14.4	37.1	-4.1	/
CC(Sc1ncnc2sc(-c3ccccc3)cc12)C(N)=O (stereo not given)	4.4	-3.3	-1.2	2.7	48.3*	-2.5	61.9*
Cc1nc(C(F)(F)F)ccc1C(=O)N1CCC(C)(C(=O)O)C1 (stereo not given)	2.3	2.6	-1.7	-3.5	/	/	/
Cc1ccc(NC(=S)NCc2ccccc2)cc1S(=O)(=O)N1CCCCC1	0.6	0.1	-1.7	-3.0	56.5*	0.1	75.4*
CCc1nc2ccccc2c(C(=O)OCc2nc3ccccc3c(=O)[nH]2)c1C	-0.9	-6.6	-5.0	-1.6	-3.5	/	/
Cc1cc(N/N=C/c2ccccc2Cl)nc(NCc2ccccc2)n1	2.0	2.8	-6.8	0.6	85.4*	-2.4	90.7*
COc1ccc(C=NNc2ccc(S(=O)(=O)Nc3ccccc3C(=O)O)cc2[N+](=O)[O-])c(OC)c1	-7.9	5.3	-8.9	-10.0	47.8*	/	49.1
SMILES	HNF4A DNA FP	SENP1 FRET inh	CSN deneddyl inh	Rpn11 block	ATG4B inh	TPT1 inh	PLA2 counter	others
CCc1nc(N2CCN(C(=O)c3ccccc3)CC2)c2c3c(sc2n1)CCCC3	1.4	2.8	-6.3	2.8	74.9*	1.3	82.4*
CCCCn1c(=N)n(CC(=O)c2ccc([N+](=O)[O-])cc2)c2ccccc21	/	/	/	/	/	7.4	/
CCc1nc(SCC(=O)N2CC(=O)Nc3ccccc32)c2c(C)c(C)sc2n1	0.7	-1.7	-1.1	5.2	71.0*	1.4	76.9*
N#C/C(=C\c1ccc(C(=O)O)cc1)c1ccccn1	-3.1	-0.3	2.8	-1.9	-9.0	-4.1	/
COc1ccc(N=Nc2ccc(O)c3ncccc23)cc1	-11.0	2.2	4.4	7.7	2.1	-0.8	/
CC(CO)Nc1nc(SCc2ccccc2)nc2sc3c(c12)CCC3 (stereo not given)	0.8	-13.2	33.1	0.0	83.3*	-0.5	91.3*
Cc1cc([N+](=O)[O-])nn1CCCC(=O)Nc1cc(Oc2ccc(F)cc2)cc([N+](=O)[O-])c1	-0.1	-0.6	0.7	-5.5	61.1*	0.1	62.1*
CCOC(=O)c1sc(-c2ccccc2)cc1NC(=O)Nc1ccccc1	-1.2	1.5	3.3	-2.1	41.4*	0.3	37.2	ATG4B confirm=83.2*
Cc1ccccc1C(=O)Nc1sc(C)c(C)c1C(=O)c1ccccc1	6.0	2.4	-0.2	4.6	40.7*	2.7	61.3*
CC(=O)Oc1[nH]c(=O)c2cccc3c2c1CCC3	-5.1	-28.6	4.0	-2.2	/	/	/
O=C(C[C@H]1CC[C@H]2[C@@H](COC[C@@H](O)CN2C(=O)c2cnccn2)O1)NCc1ccc(Oc2ccccc2)cc1	-1.4	-1.1	-1.9	/	/	/	/
O=[N+]([O-])c1ccccc1-c1ccc(/C=N/n2cnnc2)o1	4.8	-4.3	0.9	-4.1	2.4	-0.1	/
CC(=O)c1cccc(NC(=O)CNC(=O)Cc2cccc3ccccc23)c1	0.1	4.2	-1.8	2.8	-5.9	/	/
Cc1ccc(NC2=C/C(=N\S(=O)(=O)c3cccs3)c3ccccc3C2=O)c(C)c1	-2.5	2.6	9.3	10.1	56.3*	-8.3	60.5*
O=C(NC1CCC(O)CC1)c1ccc(NS(=O)(=O)c2cccc([N+](=O)[O-])c2)cc1 (stereo not given)	0.2	2.1	-0.8	-10.8	5.4	/	/
